Active and inactive are the calls of the source. The rule behind the calls is not given here. *1 amine or outer side, *2 acyl side, *3 side chain or, on linkers, in order; H or OH if unused. Where a SMILES comes first, the peptide text is derived from it. Bridges are numbered along the chain shown (N, C = ends). Roman numbers before positions name the chains, in order. [ ]: non-standard residue; d: D form. Actinocin(1to9) = Cc1c2oc3c(C)ccc(C(=O)[*:2])c3nc-2c(C(=O)[*:1])c(N)c1=O; NMeV = CN[C@H](C(=O)O)C(C)C; Sar = CNCC(=O)O

Assay [1] concerns CCRF-CEM. Briefly: Cytotoxicity against human CCRF-CEM cells after 72 hrs. The format is functional, cell-based. In outline:
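CCRF-CEM human leukaemia cells exposed to agents for 72 h at 37 °C in RPMI 1640 with 10% foetal bovine serum. Cells counted with a Coulter Counter, duplicates per concentration, experiment repeated ≥3 times; IC50 from curve fitting.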

The subject of a further assay is Escherichia coli. Briefly: Binding affinity to Escherichia coli pBR322 DNA assessed as equivalence binding ratio by agarose gel electrophoresis. Summed up:
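Supercoiled pBR322 closed circular DNA (150 ng, 23.6 µM bp) mixed with dimer in tris acetate buffer pH 7.5, 40 mM for Pip dimers and 10 mM for NMP dimers; 1 h dark incubation at room temperature; 0.8% agarose gel, 74 V (5 V/cm), 1 h 15 min. Equivalence ratio in base-pair units, taken where supercoiling is removed and closed and nicked circles co-migrate; ≥3 titrations.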

In assay [2] the test system is CCRF-CEM. Briefly: Cell cycle arrest in human CCRF-CEM cells assessed as accumulation at G2/M phase after 24 hrs by flow cytometry. Format: functional, cell-based. Summed up: (§1)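 CCRF-CEM cells seeded at 1 × 10^5 per ml in flasks and grown 24 h. Drug then added at 1×, 2×, 5× or 10× the measured 72 h IC50 and cells incubated a further 24 h; untreated controls. Cells washed in PBS, fixed in ice-cold ethanol, stained with propidium iodide and analysed by flow cytometry for % cells at G2/M.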
Background: Flow cytometry measures light scatter and fluorescence of single cells or particles in a stream.

The subject of assay [3] is CCRF-CEM. Description: Cell cycle arrest in human CCRF-CEM cells assessed as accumulation at G2/M phase at 10 times IC50 after 24 hrs by flow cytometry. The format is functional. Summed up:
as §1

Assay [4] has as its system CCRF-CEM. Briefly: Cell cycle arrest in human CCRF-CEM cells assessed as accumulation at G2/M phase at 5 times IC50 after 24 hrs by flow cytometry. Format: functional. In outline: as §1
Assay [5] concerns CCRF-CEM. Description: Cell cycle arrest in human CCRF-CEM cells assessed as accumulation at G2/M phase at 1 time IC50 after 24 hrs by flow cytometry. The format is functional. Summed up: as §1

Take `O=C(NCCN1CCCCC1)c1cccc2c(NCCCNCCCNc3c4ccccc4nc4c(C(=O)NCCN5CCCCC5)cccc34)c3ccccc3nc12`: the midpoint of inhibition in the assay on CCRF-CEM [1], the IC50, lay at 260 nM. In the assay with Escherichia coli, the Ratio stood at 0.14. Also, the result with CCRF-CEM [2] was inactive.

Turning to `CN1CCC(NC(=O)c2cccc3c(NCCCNCCCNc4c5ccccc5nc5c(C(=O)NC6CCN(C)CC6)cccc45)c4ccccc4nc23)CC1`, in the assay on CCRF-CEM [1], the IC50 (as a rule, the concentration at which inhibition is half-maximal) was found to be 680 nM. Besides, the Activity in the assay on CCRF-CEM [3] is listed as 50%. The Ratio with Escherichia coli stood at 0.24.

As for `O=C(NCCN1CCCCC1)c1cccc2c(NCCN3CCN(CCNc4c5ccccc5nc5c(C(=O)NCCN6CCCCC6)cccc45)CC3)c3ccccc3nc12`, half-maximal inhibition in the assay on CCRF-CEM [1] (IC50) was put at 130 nM. Moreover, in the assay with Escherichia coli, the Ratio was found to be 0.13. Besides, the outcome in the assay with CCRF-CEM [2] was inactive.

On to `CN1CCC(NC(=O)c2cccc3c(NCCN4CCN(CCNc5c6ccccc6nc6c(C(=O)NC7CCN(C)CC7)cccc56)CC4)c4ccccc4nc23)CC1`, for which the IC50 in the assay on CCRF-CEM [1] was 800 nM. The Activity with CCRF-CEM [4] amounted to 52%.

The molecule `O=C(NCCN1CCCCC1)c1cccc2c(NCCNCCNCCNc3c4ccccc4nc4c(C(=O)NCCN5CCCCC5)cccc34)c3ccccc3nc12` came in with a concentration for half-maximal inhibition (IC50) in the assay with CCRF-CEM [1] of 270 nM. The Ratio in the assay on Escherichia coli was 0.16. The outcome with CCRF-CEM [2] was inactive.

In the assay with CCRF-CEM [1], `CN1CCC(NC(=O)c2cccc3c(NCCCCCCCCNc4c5ccccc5nc5c(C(=O)NC6CCN(C)CC6)cccc45)c4ccccc4nc23)CC1` showed an IC50 of 130 nM. Further, the Activity with CCRF-CEM [3] came to 43%. The Ratio in the assay with Escherichia coli came to 0.175.

For `O=C(NCCN1CCCCC1)c1cccc2c(NCCCCNCCCNc3c4ccccc4nc4c(C(=O)NCCN5CCCCC5)cccc34)c3ccccc3nc12`, half-maximal inhibition with CCRF-CEM [1] (IC50) was put at 230 nM. Also, the Ratio with Escherichia coli turned out to be 0.135. Moreover, in the assay on CCRF-CEM [2], the outcome was inactive.

In the case of `CN1CCC(NC(=O)c2cccc3c(NCCCCCCNc4c5ccccc5nc5c(C(=O)NC6CCN(C)CC6)cccc45)c4ccccc4nc23)CC1`, 210 nM corresponded to half-maximal inhibition in the assay with CCRF-CEM [1] (IC50). Further, in the assay with Escherichia coli, the Ratio came to 0.25.

`CN1CCC(NC(=O)c2cccc3c(NCCCCNCCCNc4c5ccccc5nc5c(C(=O)NC6CCN(C)CC6)cccc45)c4ccccc4nc23)CC1`: in the assay on CCRF-CEM [1], the IC50 was determined as 340 nM. In addition, the Ratio in the assay with Escherichia coli stood at 0.21.

For the molecule `CN(C)CCNC(=O)c1cccc2c(N)c3ccccc3nc12`, the IC50 in the assay on CCRF-CEM [1] amounted to 120 nM. In addition, in the assay with CCRF-CEM [3], the Activity was 61%.

`CN1CCC(NC(=O)c2cccc3c(NCCNCCNCCNc4c5ccccc5nc5c(C(=O)NC6CCN(C)CC6)cccc45)c4ccccc4nc23)CC1` registered an IC50 in the assay on CCRF-CEM [1] of 1100 nM. In the assay with CCRF-CEM [3], the Activity was determined as 40%. Also, the Ratio in the assay on Escherichia coli was 0.11.

For `O=C(NCCN1CCCCC1)c1cccc2c(NCCCCCCCCNc3c4ccccc4nc4c(C(=O)NCCN5CCCCC5)cccc34)c3ccccc3nc12`, in the assay on CCRF-CEM [1], 99 nM corresponded to half-maximal inhibition (IC50). Also, in the assay on Escherichia coli, the Ratio was found to be 0.16. For the same molecule, in the assay with CCRF-CEM [2], the outcome was inactive.

For `COc1cc(NS(C)(=O)=O)ccc1Nc1c2ccccc2nc2ccccc12` [AMSACRINE], in the assay with CCRF-CEM [1], inhibition was half-maximal at 130 nM (IC50). In addition, the Activity with CCRF-CEM [5] was determined as 68%.

In the assay with CCRF-CEM [1], `Cc1c2oc3c(C)ccc(C(=O)N[C@@H]4C(=O)N[C@H](C(C)C)C(=O)N5CCC[C@H]5C(=O)N(C)CC(=O)N(C)[C@@H](C(C)C)C(=O)O[C@@H]4C)c3nc-2c(C(=O)N[C@@H]2C(=O)N[C@H](C(C)C)C(=O)N3CCC[C@H]3C(=O)N(C)CC(=O)N(C)[C@@H](C(C)C)C(=O)O[C@@H]2C)c(N)c1=O` [DACTINOMYCIN] (I: T[dV]P[Sar][NMeV] / II: T[dV]P[Sar][NMeV]; ester I:1-I:C, II:1-II:C; linker I:N-II:N via Actinocin(1to9)) came in with an IC50 of 1.6 nM. The outcome in the assay on CCRF-CEM [2] was inactive.

In turn, `O=C(NCCN1CCCCC1)c1cccc2c(NCCCCCCNc3c4ccccc4nc4c(C(=O)NCCN5CCCCC5)cccc34)c3ccccc3nc12` yielded an IC50 in the assay with CCRF-CEM [1] of 200 nM. Also, in the assay on Escherichia coli, the Ratio was determined as 0.14. Besides, in the assay with CCRF-CEM [2], the result was inactive.

The values are drawn from ChEMBL document CHEMBL1149875, “DNA threading bis(9-aminoacridine-4-carboxamides): effects of piperidine sidechains on DNA binding, cytotoxicity and cell cycle arrest” (Bioorg Med Chem, 2008).
